According to publication PMC10653054 (ACS Omega, 2023):

How the values were obtained:
Panc-1 cells [1] = experiment: Cell cycle analysis by PI staining flow cytometry; type: cell-based, human; details: Panc-1, IC50 concentration, 48 h; control 1.82%
[2] = test system: caspase-3, cleaved-caspase-3, pro-caspase-3 in Panc-1 cells; experiment: Western blot analysis of caspase-3 proteins; type: cell-based, human; details: Panc-1, IC50 concentration, 48 h
In short: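 Panc-1 cells were exposed to test compound and harvested after 48 h. Lysates were prepared in lysis buffer, and protein was quantified by Bradford assay. Proteins were separated on 15% SDS-PAGE, transferred to PVDF and probed with primary and secondary antibodies. β-actin was the loading control. Bands were detected by chemiluminescence and imaged.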

Panc-1 cells [3] = experiment: Annexin V-FITC/PI dual staining flow cytometry apoptosis assay; type: cell-based, human; details: Panc-1, treated at IC50 concentration, 48 h
In short: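 Panc-1 cells were seeded, held overnight at 37 °C under 5% CO2, then exposed to test compound for 48 h. Untreated cells were the negative control. Cells were trypsinized, washed twice in PBS, pelleted at 1200 rpm and resuspended in binding buffer. Labelled annexin V and propidium iodide were added, and cells were incubated 15 min at room temperature in the dark. Flow cytometry followed.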

[4] = test system: normal human dermal fibroblast (HDF) cells; experiment: MTT cytotoxicity assay, normal HDF cells; type: cell-based; details: 48 h, read-out: In vitro antiproliferative effects (IC50) HDF
In short: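 Cells came from the National Cell Bank of Iran and were grown in RPMI-1640 or DMEM with 10% FBS at 37 °C, 5% CO2 and 100% humidity. Test compounds in 0.1% DMSO (n = 3) were incubated 48 h, then MTT for 3 h, with formazan OD read at 570 nm. Controls were 0.1% DMSO (negative) and etoposide (positive). IC50 came from dose–response curves, mean ± SE of at least three independent experiments.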

In the case of O=c1[nH]nc(O)c2c(-c3cccc([N+](=O)[O-])c3)c3n(c12)CCn1cccc1-3 [7m, 11-Hydroxy-12-(3-nitrophenyl)-5,6-dihydropyrrolo[2″,1″:3′,4′]pyrazino[1′,2′:1,5] pyrrolo[2,3-d]pyridazin-8(9H)-one], the “proportion of cells in the sub-G1 phase” value (Panc-1 cells [1]) is reported as 5.47%, the caspase-3 protein level [2] is reported as “downregulation” and the pro-caspase-3 protein level [2] is reported as “remained unchanged”. The “necrosis (Q1)” value (Panc-1 cells [3]; control 0.586) was 0.851%, the “early apoptosis (Q3)” value (Panc-1 cells [3]; control 4.12) was 5.56% and the “late apoptosis (Q2)” value (Panc-1 cells [3]; control 4.12) was 5.45%. The “live cells (Q4)” value (Panc-1 cells [3]; control 91.2) was 88.1%, the “cell apoptosis (total apoptotic cells)” value (Panc-1 cells [3]; untreated cells 8.24%) was 11.01% and the IC50 [4] was > 100 µM.
